≈ marks a conversion by molar mass, not a printed value. Like-named read-outs stand apart in the source and are kept apart here. Each block holds one molecule with its values, some of them ahead of it.
What was measured:
S. aureus ATCC 29213 [1] = assay: MIC, CLSI broth microdilution; format: cell-based, Staphylococcus aureus; details: for antibacterial activity relative to FA: S. aureus ATCC 29213, MIC; for MIC fold worse than FA: S. aureus ATCC 29213
In short: (§1)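 Broth microdilution followed CLSI, in cation-adjusted Mueller-Hinton broth in round-bottom wells, run in biological triplicate. Reference strains came from ATCC.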

S. aureus ATCC 29213 [2] = assay: Resistance frequency, large inoculum method; format: cell-based, Staphylococcus aureus; details: 2, 4, 8, 16, 32X the MIC
S. aureus = assay: MIC shift in 50% human serum; format: cell-based, Staphylococcus aureus
In short: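 The CLSI broth microdilution MIC in cation-adjusted Mueller-Hinton broth was repeated against S. aureus with 50% human serum (ultrafiltrate, 30K Dalton membrane-filtered, unspecified gender) in the medium. Testing was in biological triplicate.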

[3] = test system: human foreskin fibroblast-1 cells (HFF-1); assay: Cell viability, Alamar Blue, 72 h; format: cell-based
In short: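 HFF-1 fibroblasts were grown in DMEM with 15% fetal bovine serum, 100 μg/mL penicillin and 100 μg/mL streptomycin at 37 °C under 5% CO2. Cells were harvested, seeded and left to adhere. They were exposed to compounds in DMSO (1% final) for 72 h, and viability was then read by Alamar Blue. Raptinal (20 μM) served as the dead control.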

[4] = mouse, in vivo
[5] = test system: six clinical isolates of E. faecium (VRE); assay: MIC against clinical isolates of E. faecium; format: cell-based, Enterococcus faecium; details: for activity against VRE clinical isolates: E. faecium clinical isolates with high levels of vancomycin resistance
[6] = human, in vivo; cited from earlier work
[7] = test system: clinical isolates of S. aureus / staphylococci resistant to FA; details: cited from earlier work
E. faecium ATCC 19434 = assay: MIC against sensitive E. faecium; format: cell-based, Enterococcus faecium
In short: as §1

[8] = test system: 29 clinical isolates of S. aureus; assay: MIC against multidrug-resistant clinical isolates of S. aureus; format: cell-based, Staphylococcus aureus; details: 29 multidrug-resistant clinical isolates
[9] = test system: S. aureus strains in the United States; details: analysis conducted in 2011; cited from earlier work
S. aureus (FA-32X-B) = assay: Neutropenic thigh infection burden study, FA-resistant strain; format: in vivo, CD-1 mice; details: 50 mg/kg IP at 1, 2, 3 h postinfection, 8 h postinfection
[10] = Mouse maximum tolerated dose / tolerability
[11] = test system: strains of S. aureus ATCC 29213 resistant to FA-CP; assay: MIC against FA-CP-resistant mutant strains; format: cell-based, Staphylococcus aureus
S. aureus ATCC BAA-1721 = assay: MIC against S. aureus strain harboring the fusC gene; format: cell-based, Staphylococcus aureus; details: S. aureus ATCC BAA-1721, fusC gene
[12] = test system: FA-resistant strains of S. aureus ATCC 29213; format: cell-based, Staphylococcus aureus

SMILES: CC(=O)OC1CC2(C)C(CC(O)C3C4(C)CCC(O)C(C)C4CCC32C)C1C(CCCC(C)C)C(=O)O (stereo not shown) [compound 28]
- antibacterial activity relative to FA (S. aureus ATCC 29213 [1]): modest decreases in potency relative to FA

SMILES: CC(=O)OC1CC2(C)C(CC(O)C3C4(C)CCC(O)C(C)C4CCC32C)C1=C(CCC=C1CCCCC1)C(=O)O (stereo not shown) [compound 26]
- resistance frequency relative to FA (S. aureus ATCC 29213 [2]): only displayed an improvement at 32X the MIC
- shift in MIC in 50% human serum compared to FA (S. aureus): very similar
- IC50 ([3]; HFF-1 cells, 72 h): > 50 µM
- MIC (S. aureus ATCC 29213 [1]; S. aureus ATCC 29213, CLSI): 0.125 µg/mL (≈ 0.225 µM)
- antibacterial activity relative to FA (S. aureus ATCC 29213 [1]): equipotent activity to FA

SMILES: CC(=O)O[C@H]1C[C@@]2(C)[C@@H](C[C@@H](O)[C@H]3[C@@]4(C)CC[C@@H](O)[C@@H](C)[C@@H]4CC[C@@]32C)/C1=C(\CCC=C(C)C)C(=O)O [sodium fusidate]
- tolerability in mice, single dose ([4]; ip, 50 mg/kg): well tolerated

- MIC fold worse than FA (S. aureus ATCC 29213 [1]): 4–8 fold
SMILES: CC(=O)OC1CC2(C)C(CC(=O)C3C4(C)CCC(O)C(C)C4CCC32C)C1=C(CCC=C(C)C)C(=O)O (stereo not shown) [compound 10]

SMILES: CC(=O)O[C@H]1C[C@@]2(C)[C@@H](C[C@@H](O)[C@H]3[C@@]4(C)CC[C@@H](O)[C@@H](C)[C@@H]4CC[C@@]32C)/C1=C(\CCC=C1CCOCC1)C(=O)O [compound 27]
- resistance frequency relative to FA (S. aureus ATCC 29213 [2]): worse resistance frequency relative to FA
- shift in MIC in 50% human serum compared to FA (S. aureus): very similar
- IC50 ([3]; HFF-1 cells, 72 h): > 50 µM
- MIC (S. aureus ATCC 29213 [1]; S. aureus ATCC 29213, CLSI): 0.125 µg/mL (≈ 0.224 µM)
- antibacterial activity relative to FA (S. aureus ATCC 29213 [1]): equipotent activity to FA

- MIC fold worse than FA (S. aureus ATCC 29213 [1]): 4–8 fold
SMILES: CC(=O)OC1CC2(C)C(CC(O)C3C4(C)CCC(=O)C(C)C4CCC32C)C1=C(CCC=C(C)C)C(=O)O (stereo not shown) [compound 5]

SMILES: CN[C@H](CC(C)C)C(=O)N[C@H]1C(=O)N[C@@H](CC(N)=O)C(=O)N[C@H]2C(=O)N[C@H]3C(=O)N[C@H](C(=O)N[C@H](C(=O)O)c4cc(O)cc(O)c4-c4cc3ccc4O)[C@H](O)c3ccc(c(Cl)c3)Oc3cc2cc(c3O[C@@H]2O[C@H](CO)[C@@H](O)[C@H](O)[C@H]2O[C@H]2C[C@](C)(N)[C@H](O)[C@H](C)O2)Oc2ccc(cc2Cl)[C@H]1O [vancomycin]
- MIC [5]: 512 µg/mL (≈ 353 µM)

SMILES: CC(=O)O[C@H]1C[C@@]2(C)[C@@H](C[C@@H](O)[C@H]3[C@@]4(C)CC[C@@H](O)[C@@H](C)[C@@H]4CC[C@@]32C)/C1=C(\CCC=C(C)C)C(=O)O [FA, Fusidic acid, reference compound]
- Cmax [6]: greater than 130 μg/mL
- half-life [6]: 10 to 14 h
- tolerability in mice, multiple doses [4]: well tolerated
- IC50 ([3]; Homo sapiens, HFF-1, 72 h): > 50 µM
- increase in MIC upon resistance ([7]; L461K mutation): > 2048 fold
- MIC ([7]; S. aureus clinical strains with EF-G L461K mutation): > 256 µg/mL
- MIC ([7]; five S. aureus clinical isolates with EF-G V90I, H457Q, L461K, A655V): > 256 µg/mL
- MIC range ([7]; staphylococcal clinical isolates that carry the fusC gene): 2 to 64 µg/mL
- MIC range ([7]; strains that possess the fusB gene): 4 to 1024 µg/mL
- MIC (E. faecium ATCC 19434; Enterococcus faecium, ATCC19434): 2 µg/mL (≈ 3.87 µM)
- activity against clinical isolates of S. aureus [8]: no cross-resistance with vancomycin and retained potent activity
- S. aureus strains susceptible to FA [9]: 99.7%
- activity against VRE clinical isolates [5]: retained potent activity
- MIC (S. aureus ATCC 29213 [1]; Staphylococcus aureus, ATCC29213): 0.125 µg/mL (≈ 0.242 µM)
- bacterial burden in thigh (S. aureus (FA-32X-B)): no efficacy

SMILES: CC(=O)OC1CC2(C)C(CC(O)C3C4(C)CCC(O)C(C)C4CCC32C)C1=C(CCC=C1CCCC1)C(=O)O (stereo not shown) [FA-CP]
- resistance frequency relative to FA (S. aureus ATCC 29213 [2]): modest improvement in resistance frequency at 2 and 32X the MIC
- shift in MIC in 50% human serum compared to FA (S. aureus): very similar
- tolerability in mice, multiple doses ([10]; 50 mg/kg, intraperitoneal injection, once-a-day for 4 days): well tolerated
- tolerability in mice, single dose ([10]; single dose of 50 mg/kg, IP): well tolerated
- IC50 ([3]; HFF-1 cells, 72 h): > 50 µM
- fold increase in MIC from wild-type (WT) S. aureus ([11]; highest MIC of colonies generated from FA-CP): 512 fold
- highest MIC observed for colonies generated from FA-CP ([11]; resistance mutants generated at 32X the MIC): 64 µg/mL
- MIC for FA-CP ([11]; strain FA-CP-32X-1, EF-G H457Y): 32 µg/mL
- MIC for FA-CP ([11]; strain FA-CP-32X-2, EF-G H457Y): 64 µg/mL
- MIC for FA-CP ([11]; strain FA-CP-32X-3, EF-G H457Y): 64 µg/mL
- MIC for FA-CP ([11]; strain FA-CP-32X-4, EF-G H457Y): 32 µg/mL
- MIC for FA-CP ([11]; strain FA-CP-32X-5, EF-G H457Y): 64 µg/mL
- MIC for FA-CP ([11]; strain FA-CP-32X-6, EF-G H457Y): 64 µg/mL
- MIC for FA-CP ([11]; strain FA-CP-32X-7, EF-G H457Y): 64 µg/mL
- MIC for FA-CP ([11]; strain FA-CP-32X-8, EF-G H457Y): 64 µg/mL
- MIC for FA-CP ([11]; strain FA-CP-32X-9, EF-G H457Y): 32 µg/mL
- MIC for FA-CP ([11]; strain FA-CP-32X-10, EF-G D434N): 32 µg/mL
- MIC for FA-CP ([11]; strain FA-CP-32X-11, EF-G H457Y): 32 µg/mL
- MIC for FA-CP ([11]; strain FA-CP-32X-12, EF-G D434N): 32 µg/mL
- MIC for FA-CP ([11]; strain FA-CP-32X-13, EF-G H457Y): 64 µg/mL
- MIC for FA-CP ([11]; strain FA-CP-32X-14, EF-G H457Y): 32 µg/mL
- MIC for FA-CP ([11]; strain FA-CP-32X-15, EF-G H457Y): 64 µg/mL
- MIC for FA-CP ([11]; strain FA-CP-32X-16, EF-G F88L): 64 µg/mL
- MIC for FA-CP ([11]; strain FA-CP-32X-17, EF-G F88L): 64 µg/mL
- MIC for FA-CP ([11]; strain FA-CP-32X-18, EF-G H457Y): 64 µg/mL
- MIC for FA-CP ([11]; strain FA-CP-32X-19, EF-G H457Y): 32 µg/mL
- MIC for FA-CP ([11]; strain FA-CP-32X-20, EF-G H457Y): 32 µg/mL
- MIC (S. aureus ATCC BAA-1721): 8 µg/mL (≈ 14.7 µM)
- MIC (E. faecium ATCC 19434; sensitive strain E. faecium ATCC 19434): 2 µg/mL (≈ 3.68 µM)
- activity against clinical isolates of S. aureus [8]: no cross-resistance with vancomycin and retained potent activity
- improvement in activity against FA-resistant strains relative to FA ([12]; 11 FA-resistant strains): 2–8 fold
- MIC ([12]; FA-resistant strain FA-4X-A, EF-G T385N): 2 µg/mL (≈ 3.68 µM)
- MIC ([12]; FA-resistant strain FA-4X-B, EF-G T385N): 2 µg/mL (≈ 3.68 µM)
- MIC ([12]; FA-resistant strain FA-8X-A, EF-G T385N): 2 µg/mL (≈ 3.68 µM)
- MIC ([12]; FA-resistant strain FA-8X-B, EF-G R464L): 8 µg/mL (≈ 14.7 µM)
- MIC ([12]; FA-resistant strain FA-16X-A, EF-G H457Y): 64 µg/mL (≈ 118 µM)
- MIC ([12]; FA-resistant strain FA-32X-A, EF-G F88L): 128 µg/mL (≈ 236 µM)
- MIC ([12]; FA-resistant strain FA-32X-B, EF-G P406L): 4 µg/mL (≈ 7.37 µM)
- MIC ([12]; FA-resistant strain FA-32X-C, EF-G H457L): 128 µg/mL (≈ 236 µM)
- MIC ([12]; FA-resistant strain FA-32X-D, EF-G T436I): 2 µg/mL (≈ 3.68 µM)
- MIC ([12]; FA-resistant strain FA-32X-E, EF-G H457N): 128 µg/mL (≈ 236 µM)
- MIC ([12]; FA-resistant strain FA-32X-F, EF-G D434N): 32 µg/mL (≈ 59 µM)
- activity against VRE clinical isolates [5]: retained potent activity
- MIC (S. aureus ATCC 29213 [1]; S. aureus ATCC 29213, CLSI): 0.125 µg/mL (≈ 0.23 µM)
- antibacterial activity relative to FA (S. aureus ATCC 29213 [1]): equipotent activity to FA
- bacterial burden in thigh (S. aureus (FA-32X-B)): reductions in bacterial burden

Reference: PMC8713577 (ACS infectious diseases, 2021)
